Results reported in article PMC6844228 (International Journal of Nanomedicine, 2019).

How the values were obtained:
[1] = test system: human breast adenocarcinoma MCF-7 cells; assay: Cell Counting Kit-8 cytotoxicity assay, MCF-7; assay type: cell-based; conditions: MCF7, 48 h
Summary of the method: (§1)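 Cells were seeded at 5×10^3 per well in DMEM with 10% FBS, 100 μg/mL streptomycin and 100 IU/mL penicillin, then held 24 h at 37°C under 5% CO2. Medium was replaced with test compound at CA4-equivalent concentrations of 0.0025, 0.025, 0.25, 2.5, 25, 125 and 250 μM for 48 h. Then 10% CCK-8 was added for 1.5 h at 37°C and A450 read. Viability was calculated against control and blank wells, and IC50 derived.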

[2] = test system: human hepatocellular liver carcinoma HepG2 cells; assay: Cell Counting Kit-8 cytotoxicity assay, HepG2; assay type: cell-based; conditions: HepG2, 48 h
Summary of the method: as §1

mouse sarcoma S180 cells = assay: Cell Counting Kit-8 cytotoxicity assay, S180; assay type: cell-based; conditions: S-180, 48 h
Summary of the method: as §1

[3] = In vivo pharmacokinetics after tail vein injection; conditions: 2 h following injection, SD rats
Summary of the method: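 Male rats (180–200 g) were fasted 12 h, then dosed into the tail vein at drug-equivalent 28 mg/kg of phosphate prodrug. Orbital-vein blood was taken at 2, 5, 10, 15, 20, 30 and 45 min and at 1, 1.5, 2, 4, 6 and 10 h, into heparinized vials. Plasma was separated (4,000 rpm, 10 min), stored at −20°C, and prodrug and released parent drug were quantified by HPLC. n=6, mean ± SD.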

[4] = In vivo biodistribution in S180 tumor-bearing mice; conditions: iv, drug-equivalent doses of 28 mg/kg CA4P, heart, kidney, liver, spleen, lung

Detection of prodrug in plasma [3] | Compound | IC50 [1] [nM] | IC50 [2] [nM] | IC50 (mouse sarcoma S180 cells) [nM] | Tissue detection of prodrug [4]
– | COc1ccc(/C=C\c2cc(OC)c(OC)c(OC)c2)cc1O [CA4, combretastatin A4] | 4 ± 2 | 64 ± 6 | < 1 | –
could not be detected | COc1ccc(/C=C\c2cc(OC)c(OC)c(OC)c2)cc1OP(=O)(O)O [CA4P, combretastatin A4 phosphate] | 50 ± 8 | 179 ± 53 | < 1 | could be detected in the heart, liver, spleen, lung, kidney, and tumor
